Test results reported in ChEMBL document CHEMBL1136508, “[3H]-methoxymethyl-MTEP and [3H]-methoxy-PEPy: potent and selective radioligands for the metabotropic glutamate subtype 5 (mGlu5) receptor” (Bioorg Med Chem Lett, 2003).

What was measured:
[1] = target: T1, Metabotropic glutamate receptor 5 (Homo sapiens, UniProt P41594); test: In vitro functional potency using an automated assay employing LtK-cells stably expressing human recombinant mGlu5 receptor by measuring changes in cytosolic [Ca2+] concentration
T1 sequence (P41594 whole entry): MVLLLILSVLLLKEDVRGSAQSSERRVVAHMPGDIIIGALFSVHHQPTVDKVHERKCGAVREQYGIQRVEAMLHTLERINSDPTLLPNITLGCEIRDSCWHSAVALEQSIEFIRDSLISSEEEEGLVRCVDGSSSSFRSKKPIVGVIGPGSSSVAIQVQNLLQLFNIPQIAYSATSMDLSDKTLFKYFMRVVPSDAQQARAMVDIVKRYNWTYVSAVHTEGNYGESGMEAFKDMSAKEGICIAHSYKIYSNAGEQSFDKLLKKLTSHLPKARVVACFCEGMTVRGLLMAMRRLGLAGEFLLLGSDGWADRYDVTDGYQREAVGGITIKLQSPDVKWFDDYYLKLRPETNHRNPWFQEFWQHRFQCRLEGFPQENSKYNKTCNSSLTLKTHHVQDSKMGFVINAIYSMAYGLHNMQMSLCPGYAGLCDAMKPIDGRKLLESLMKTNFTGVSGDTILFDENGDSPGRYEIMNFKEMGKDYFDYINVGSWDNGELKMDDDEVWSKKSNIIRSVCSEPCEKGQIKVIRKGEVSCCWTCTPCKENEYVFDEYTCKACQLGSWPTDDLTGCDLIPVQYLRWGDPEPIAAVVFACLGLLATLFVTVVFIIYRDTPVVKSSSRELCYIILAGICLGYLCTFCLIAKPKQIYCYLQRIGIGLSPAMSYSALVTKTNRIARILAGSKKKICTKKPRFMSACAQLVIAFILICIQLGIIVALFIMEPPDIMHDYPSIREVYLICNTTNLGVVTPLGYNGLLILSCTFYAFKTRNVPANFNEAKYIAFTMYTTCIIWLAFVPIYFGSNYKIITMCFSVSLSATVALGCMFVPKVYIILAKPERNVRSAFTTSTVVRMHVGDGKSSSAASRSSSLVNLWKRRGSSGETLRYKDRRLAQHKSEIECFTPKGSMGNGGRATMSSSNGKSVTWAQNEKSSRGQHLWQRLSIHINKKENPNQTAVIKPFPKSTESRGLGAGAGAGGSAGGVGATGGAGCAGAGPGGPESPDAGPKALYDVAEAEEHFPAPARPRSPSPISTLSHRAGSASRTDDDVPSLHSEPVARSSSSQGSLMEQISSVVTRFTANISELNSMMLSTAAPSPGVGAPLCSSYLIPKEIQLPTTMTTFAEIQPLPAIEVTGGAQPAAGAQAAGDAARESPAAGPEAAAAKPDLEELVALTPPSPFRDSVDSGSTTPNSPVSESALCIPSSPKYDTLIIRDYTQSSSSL
In short: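 Ltk- cells stably expressing recombinant human mGlu5 were loaded with fura-2. Glutamate-evoked rises in cytosolic Ca2+ were read by fluorescence. Concentration–response curves used 12 concentrations in duplicate wells, from two or more separate experiments.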

[2] = Lipophilicity (Log D) was determined; format: physicochemical; conditions: octanol/water
In short: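 LogD was determined by an HPLC method.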

[3] = target: Metabotropic glutamate receptor 5 (Rattus norvegicus, UniProt P31424); test: Binding affinity towards mGlu5 receptors in rat brain membranes was evaluated; format: cell membranes
Sequence of Metabotropic glutamate receptor 5 (Rattus norvegicus, UniProt P31424) (P31424 whole entry): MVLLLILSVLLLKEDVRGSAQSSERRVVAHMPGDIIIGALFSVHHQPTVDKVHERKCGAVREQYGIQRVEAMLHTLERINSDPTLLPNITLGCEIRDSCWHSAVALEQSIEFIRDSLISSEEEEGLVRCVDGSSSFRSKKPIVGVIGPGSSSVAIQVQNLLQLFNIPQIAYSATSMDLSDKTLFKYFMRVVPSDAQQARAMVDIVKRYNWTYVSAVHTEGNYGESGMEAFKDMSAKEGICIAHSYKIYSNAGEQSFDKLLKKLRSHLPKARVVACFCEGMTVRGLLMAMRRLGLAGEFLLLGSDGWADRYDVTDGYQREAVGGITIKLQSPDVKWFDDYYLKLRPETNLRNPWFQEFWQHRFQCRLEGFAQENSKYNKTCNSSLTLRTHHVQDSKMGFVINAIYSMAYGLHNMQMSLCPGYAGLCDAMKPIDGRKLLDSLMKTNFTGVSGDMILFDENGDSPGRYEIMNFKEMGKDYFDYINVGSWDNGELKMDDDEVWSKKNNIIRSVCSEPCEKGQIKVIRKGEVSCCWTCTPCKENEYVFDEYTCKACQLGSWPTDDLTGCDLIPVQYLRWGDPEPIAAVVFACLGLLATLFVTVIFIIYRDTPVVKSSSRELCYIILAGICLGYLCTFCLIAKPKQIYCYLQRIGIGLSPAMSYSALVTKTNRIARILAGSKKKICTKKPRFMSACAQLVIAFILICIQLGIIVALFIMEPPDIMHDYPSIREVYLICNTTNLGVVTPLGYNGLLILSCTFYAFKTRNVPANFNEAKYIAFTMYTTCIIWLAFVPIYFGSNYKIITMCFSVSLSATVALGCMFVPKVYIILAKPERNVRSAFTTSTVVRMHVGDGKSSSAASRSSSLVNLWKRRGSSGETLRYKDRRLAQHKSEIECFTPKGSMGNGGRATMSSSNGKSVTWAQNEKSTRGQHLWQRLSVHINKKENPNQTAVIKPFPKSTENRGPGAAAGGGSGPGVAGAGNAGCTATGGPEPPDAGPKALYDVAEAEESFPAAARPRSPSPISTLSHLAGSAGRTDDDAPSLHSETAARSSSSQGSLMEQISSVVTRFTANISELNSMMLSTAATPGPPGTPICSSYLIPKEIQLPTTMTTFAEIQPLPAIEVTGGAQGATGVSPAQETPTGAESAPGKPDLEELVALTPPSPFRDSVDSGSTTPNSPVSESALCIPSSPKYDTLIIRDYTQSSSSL
In short: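 Displacement of [3H]-methoxy-PEPy (specific activity 67.6 Ci/mmol) binding to rat brain membranes, incubated at room temperature (equilibrium within 60 min). Nonspecific binding was defined with an unlabelled mGlu5 antagonist as cold displacer. Concentration–response curves gave IC50 values.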

[4] = target: T1, Metabotropic glutamate receptor 5; test: Binding affinity towards human mGlu5 receptors expressed in LtK-cells; format: cell-based

Row | IC50 [1] | logD [2] | IC50 [3] | IC50 [4] | Compound
1 | 1 nM | 2.25 | 12 nM | – | [3H]C([3H])([3H])Oc1cncc(C#Cc2ccccn2)c1
2 | 7 nM | 2.4 | – | 47 nM | [3H]C([3H])([3H])OCc1cncc(C#Cc2csc(C)n2)c1
3 | – | 2.5 | – | – | Cc1cncc(C#Cc2csc(C)n2)c1
4 | 19 nM | 2 | – | – | COCc1cncc(C#Cc2ccccn2)c1
